ChEMBL document CHEMBL2390916, “Low molecular weight dual inhibitors of factor Xa and fibrinogen binding to GPIIb/IIIa with highly overlapped pharmacophores” (Eur J Med Chem, 2013)

Assays:
[1] = biological target: Integrin alpha-IIb/beta-3 (Homo sapiens, UniProt P05106+P08514); assay: Displacement of biotinylated fibrinogen from human glycoprotein 2b/3a receptor after 2 hrs by chemiluminescence assay; format: protein-complex assay
Procedure, shortened: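 Solid-phase competitive binding: purified human GPIIb/IIIa coated overnight at 4 °C in Tris buffer pH 7.4 with 1 mM Ca2+, Mg2+, Mn2+; blocked with 1% BSA. Serially diluted inhibitor plus biotinylated human fibrinogen, 2 h rt; peroxidase anti-biotin antibody 1 h, chemiluminescent read.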

Prothrombin = Prothrombin (Homo sapiens, UniProt P00734); assay: Inhibition of thrombin (unknown origin) using S-2238 as substrate incubated for 15 mins prior to substrate addition measured every 10 secs by spectrophotometric analysis
Coagulation factor X = Coagulation factor X (Homo sapiens, UniProt P00742); assay: Inhibition of F10a (unknown origin) using S-2222 as substrate incubated for 15 mins prior to substrate addition measured every 10 secs by spectrophotometric analysis
Coagulation factor X, sequence (P00742 41-179 limits assumed): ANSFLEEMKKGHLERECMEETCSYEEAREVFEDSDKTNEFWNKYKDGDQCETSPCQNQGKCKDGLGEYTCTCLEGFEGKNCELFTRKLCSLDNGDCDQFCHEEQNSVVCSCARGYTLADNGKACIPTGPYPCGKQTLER
Coagulation factor X, sequence (P00742 235-488 limits assumed): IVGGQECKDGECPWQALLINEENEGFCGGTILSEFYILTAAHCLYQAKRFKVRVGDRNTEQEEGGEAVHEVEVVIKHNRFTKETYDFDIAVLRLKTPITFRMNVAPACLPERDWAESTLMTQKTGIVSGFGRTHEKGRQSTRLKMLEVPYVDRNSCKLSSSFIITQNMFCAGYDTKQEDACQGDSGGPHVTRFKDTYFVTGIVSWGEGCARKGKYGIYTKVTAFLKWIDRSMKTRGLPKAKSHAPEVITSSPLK
Procedure, shortened: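 Inhibitor 0.5–100 µM (from 10 mM DMSO stocks) preincubated with enzyme in HBSA buffer 15 min, 25 °C; A405 read every 10 s. Triplicate, three inhibitor × two substrate concentrations; Ki from initial linear rates via Cheng–Prusoff, averaged.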

Trypsin = Trypsin (Homo sapiens, UniProt P07477+P07478+P35030); assay: Inhibition of trypsin (unknown origin) using S-2222 as substrate incubated for 15 mins prior to substrate addition measured every 10 secs by spectrophotometric analysis; format: protein assay
Procedure, shortened: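 Trypsin at 0.5 nkat/mL final with S-2222 at 50 and 100 µM final. Inhibitor 0.5–100 µM, diluted from 10 mM DMSO stocks, preincubated 15 min at 25 °C with enzyme in HBSA buffer before substrate; absorbance at 405 nm every 10 s. Triplicate at three inhibitor and two substrate levels; Ki from initial rates (Cheng–Prusoff), averaged.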

Integrin alpha-IIb/beta-3, sequence (P05106 27-788 limits assumed): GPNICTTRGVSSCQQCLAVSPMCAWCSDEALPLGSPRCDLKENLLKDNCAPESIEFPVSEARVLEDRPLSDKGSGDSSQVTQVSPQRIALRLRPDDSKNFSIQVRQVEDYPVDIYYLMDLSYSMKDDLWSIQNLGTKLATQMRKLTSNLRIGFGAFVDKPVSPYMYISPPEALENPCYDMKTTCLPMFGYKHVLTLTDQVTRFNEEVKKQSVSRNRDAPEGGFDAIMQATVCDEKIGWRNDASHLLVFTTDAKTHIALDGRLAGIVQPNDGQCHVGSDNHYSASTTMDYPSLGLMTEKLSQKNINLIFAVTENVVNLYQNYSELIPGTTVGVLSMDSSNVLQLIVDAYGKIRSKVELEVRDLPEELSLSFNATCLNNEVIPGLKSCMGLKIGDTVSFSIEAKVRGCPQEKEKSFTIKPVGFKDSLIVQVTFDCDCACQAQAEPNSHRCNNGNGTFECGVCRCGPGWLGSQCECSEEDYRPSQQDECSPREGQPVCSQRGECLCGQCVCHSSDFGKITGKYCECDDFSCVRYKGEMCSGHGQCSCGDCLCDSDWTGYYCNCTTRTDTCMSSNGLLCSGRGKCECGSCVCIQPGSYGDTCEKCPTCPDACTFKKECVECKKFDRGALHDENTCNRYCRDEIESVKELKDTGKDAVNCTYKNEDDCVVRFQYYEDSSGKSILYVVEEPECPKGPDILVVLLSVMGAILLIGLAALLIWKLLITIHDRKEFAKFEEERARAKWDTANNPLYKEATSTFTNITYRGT
Integrin alpha-IIb/beta-3, sequence (P08514 32-887 limits assumed): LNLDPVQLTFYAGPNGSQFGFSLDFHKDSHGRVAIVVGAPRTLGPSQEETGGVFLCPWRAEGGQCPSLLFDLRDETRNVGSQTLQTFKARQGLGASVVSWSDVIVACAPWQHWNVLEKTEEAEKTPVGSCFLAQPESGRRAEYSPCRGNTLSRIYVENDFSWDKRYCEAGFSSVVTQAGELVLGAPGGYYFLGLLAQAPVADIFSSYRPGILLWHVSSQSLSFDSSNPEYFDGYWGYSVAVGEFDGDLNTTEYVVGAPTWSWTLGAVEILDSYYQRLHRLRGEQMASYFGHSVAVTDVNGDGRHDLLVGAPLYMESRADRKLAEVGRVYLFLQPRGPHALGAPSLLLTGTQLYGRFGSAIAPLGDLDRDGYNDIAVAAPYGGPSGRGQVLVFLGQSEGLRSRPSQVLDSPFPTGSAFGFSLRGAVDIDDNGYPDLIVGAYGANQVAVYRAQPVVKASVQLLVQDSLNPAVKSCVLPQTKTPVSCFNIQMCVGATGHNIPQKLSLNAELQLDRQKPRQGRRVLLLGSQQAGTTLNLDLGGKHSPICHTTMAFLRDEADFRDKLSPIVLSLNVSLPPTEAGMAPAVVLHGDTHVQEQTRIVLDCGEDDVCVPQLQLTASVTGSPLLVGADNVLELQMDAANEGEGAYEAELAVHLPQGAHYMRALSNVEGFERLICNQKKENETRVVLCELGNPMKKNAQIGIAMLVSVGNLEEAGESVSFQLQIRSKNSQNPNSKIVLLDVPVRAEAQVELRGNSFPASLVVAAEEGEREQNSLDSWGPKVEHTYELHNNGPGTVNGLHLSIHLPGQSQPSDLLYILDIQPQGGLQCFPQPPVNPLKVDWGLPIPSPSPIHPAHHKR
Integrin alpha-IIb/beta-3, sequence (P08514 891-1039 limits assumed): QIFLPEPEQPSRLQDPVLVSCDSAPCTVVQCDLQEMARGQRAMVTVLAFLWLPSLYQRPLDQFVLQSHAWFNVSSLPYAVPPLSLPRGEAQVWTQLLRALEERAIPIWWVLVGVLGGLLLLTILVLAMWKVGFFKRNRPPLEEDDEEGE

Structure (SMILES) | IC50 [1] | Ki (Prothrombin) | Ki (Coagulation factor X) | Ki (Trypsin)
O=C(NC[C@@H]1CN(c2ccc(N3CCC(C(=O)O)CC3)cc2)C(=O)O1)c1ccc(Cl)s1 | > 300 µM |  |  | 
O=C(NC[C@H]1CN(c2ccc(N3CCC(C(=O)O)CC3)cc2)C(=O)O1)c1ccc(Cl)s1 | > 300 µM |  |  | 
CCOC(=O)C1CCN(c2ccc(N3C[C@H](CNC(=O)c4cnc(N)s4)OC3=O)cc2)CC1.O=C(O)C(F)(F)F | > 300 µM | > 100 µM | 54.4 µM | > 100 µM
CCOC(=O)C1CCN(c2ccc(N3C[C@@H](CNC(=O)c4cnc(N)s4)OC3=O)cc2)CC1.O=C(O)C(F)(F)F | > 300 µM | > 100 µM | 111 µM | > 100 µM
CCOC(=O)C1CCCCN1c1ccc(N2C[C@H](CNC(=O)c3cnc(N)s3)OC2=O)cc1.O=C(O)C(F)(F)F (stereo partly specified) | > 300 µM | > 100 µM | 28.7 µM | > 100 µM
CCOC(=O)C1CCN(c2ccc(N3C[C@H](CNC(=O)c4cnc(N)s4)OC3=O)cc2)C(=O)C1.O=C(O)C(F)(F)F (stereo partly specified) | > 300 µM | > 100 µM | 38.2 µM | > 100 µM
CCOC(=O)C1(C)CCCN(c2ccc(N3C[C@H](CNC(=O)c4cnc(N)s4)OC3=O)cc2)C1=O.O=C(O)C(F)(F)F (stereo partly specified) | > 300 µM | > 100 µM | 55.6 µM | > 100 µM
CC1(C(=O)O)CCCN(c2ccc(N3C[C@H](CNC(=O)c4cnc(N)s4)OC3=O)cc2)C1=O.O=C(O)C(F)(F)F (stereo partly specified) | > 300 µM | > 100 µM | 11.2 µM | > 100 µM
O=C(NC[C@H]1CN(c2ccc(N3CCC(C(=O)O)CC3)cc2)C(=O)O1)c1ccc(-c2noc(=O)[nH]2)cc1 | 16 µM | > 100 µM | > 100 µM | > 100 µM
O=C(O)C1CCN(c2ccc(N3C[C@H](CNCc4ccc(-c5noc(=O)[nH]5)cc4)OC3=O)cc2)CC1 | 0.89 µM | > 100 µM | > 100 µM | > 100 µM
CC(=O)O.CCOC(=O)C1CCN(c2ccc(N3C[C@H](CNCc4ccc(C(=N)N)cc4)OC3=O)cc2)CC1 | 55 µM | > 100 µM | 34.3 µM | 2.17 µM
CC(=O)O.N=C(N)c1ccc(C(=O)NC[C@H]2CN(c3ccc(N4CCC(C(=O)O)CC4)cc3)C(=O)O2)cc1 | 12 µM | > 100 µM | 43 µM | 8.95 µM
CC(=O)O.N=C(N)c1ccc(C(=O)NC[C@@H]2CN(c3ccc(N4CCC(C(=O)O)CC4)cc3)C(=O)O2)cc1 | 4.7 µM | > 100 µM | 62.9 µM | 3.79 µM
CC(=O)O.N=C(N)c1ccc(CNC[C@H]2CN(c3ccc(N4CCC(C(=O)O)CC4)cc3)C(=O)O2)cc1 | 2.2 µM | 53 µM | 54.1 µM | 17.8 µM
CCOC(=O)C1CCN(c2ccc(N3C[C@H](CNC(=O)c4ccc(Cl)c(N)c4)OC3=O)cc2)CC1 | > 300 µM | > 100 µM | 10.8 µM | > 100 µM
Nc1cc(C(=O)NC[C@H]2CN(c3ccc(N4CCC(C(=O)O)CC4)cc3)C(=O)O2)ccc1Cl | 25.8 µM | > 100 µM | 37 µM | > 100 µM
O=C(NC[C@H]1CN(c2ccc(N3CCC(C(=O)O)CC3)cc2)C(=O)O1)c1ccc(Cl)c(-c2noc(=O)[nH]2)c1 | 15.3 µM | > 100 µM | 89.7 µM | > 100 µM

The remaining lines, values ahead:

IC50 [1] | Ki (Prothrombin) | Ki (Coagulation factor X) | Ki (Trypsin) | Structure (SMILES)
78.4 µM | > 100 µM | 48.8 µM | > 100 µM | Nc1ncc(C(=O)NC[C@H]2CN(c3ccc(N4CCC(C(=O)O)CC4)cc3)C(=O)O2)s1.O=C(O)C(F)(F)F
16.8 µM | > 100 µM | 88.2 µM | > 100 µM | Nc1ncc(C(=O)NC[C@@H]2CN(c3ccc(N4CCC(C(=O)O)CC4)cc3)C(=O)O2)s1.O=C(O)C(F)(F)F
> 300 µM | > 100 µM | 49.3 µM | > 100 µM | CCOC(=O)C1CCCN(c2ccc(N3C[C@H](CNC(=O)c4cnc(N)s4)OC3=O)cc2)C1.O=C(O)C(F)(F)F (stereo partly specified)
> 300 µM | > 100 µM | 47.5 µM | > 100 µM | Nc1ncc(C(=O)NC[C@H]2CN(c3ccc(N4CCCC(C(=O)O)C4)cc3)C(=O)O2)s1.O=C(O)C(F)(F)F (stereo partly specified)
0.87 µM | > 100 µM | > 100 µM | > 100 µM | O=C(NC[C@@H]1CN(c2ccc(N3CCC(C(=O)O)CC3)cc2)C(=O)O1)c1ccc(-c2noc(=O)[nH]2)cc1
0.26 µM | > 100 µM | 94.8 µM | > 100 µM | O=C(O)C1CCN(c2ccc(N3C[C@@H](CNCc4ccc(-c5noc(=O)[nH]5)cc4)OC3=O)cc2)CC1
14 µM | > 100 µM | > 100 µM | 5.65 µM | CC(=O)O.CCOC(=O)C1CCN(c2ccc(N3C[C@H](CNC(=O)c4ccc(C(=N)N)cc4)OC3=O)cc2)CC1
96 µM | > 100 µM | > 100 µM | 3.06 µM | CC(=O)O.CCOC(=O)C1CCN(c2ccc(N3C[C@@H](CNC(=O)c4ccc(C(=N)N)cc4)OC3=O)cc2)CC1
35 µM | > 100 µM | 25.6 µM | 6.59 µM | CC(=O)O.CCOC(=O)C1CCN(c2ccc(N3C[C@@H](CNCc4ccc(C(=N)N)cc4)OC3=O)cc2)CC1
> 300 µM | > 100 µM | 82.3 µM | > 100 µM | CCOC(=O)C1CCN(c2ccc(N3C[C@@H](CNC(=O)c4ccc(Cl)c(N)c4)OC3=O)cc2)CC1
12.8 µM | > 100 µM | 57.7 µM | > 100 µM | Nc1cc(C(=O)NC[C@@H]2CN(c3ccc(N4CCC(C(=O)O)CC4)cc3)C(=O)O2)ccc1Cl
